Screening data as filed in PubChem BioAssay.
Compounds with a hit are over-represented: about 4.6% of the library has one in this group of screens.
OX1R antag-1: OX1R (human) antagonism; O43613; OX1R-expressing cells, FRET antagonist read-out; inhibition, % at 6.6 µM; 1.8% of 330,000 active; in the data active = inhibition mostly above about 38%, no sharp cut-off; inactive = mostly below about 40%;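 also: 0% = agonist challenge alone and 100% = reference antagonist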
TAAR1 agonist: human TAAR1 agonism; Q96RJ0; CHO RD-HGA16 TAAR1, Fluo-8 calcium fluorescence; vehicle wells 0%, saturating PEA agonist 100%; activation, % at 3 µM; 0.99% of 360,000 active; AID 624467;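 active = activation above the mean activation of all test compounds in the run plus 3 SD, cut at about 38% in these data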
Target sequence (Q96RJ0 whole entry, looked up): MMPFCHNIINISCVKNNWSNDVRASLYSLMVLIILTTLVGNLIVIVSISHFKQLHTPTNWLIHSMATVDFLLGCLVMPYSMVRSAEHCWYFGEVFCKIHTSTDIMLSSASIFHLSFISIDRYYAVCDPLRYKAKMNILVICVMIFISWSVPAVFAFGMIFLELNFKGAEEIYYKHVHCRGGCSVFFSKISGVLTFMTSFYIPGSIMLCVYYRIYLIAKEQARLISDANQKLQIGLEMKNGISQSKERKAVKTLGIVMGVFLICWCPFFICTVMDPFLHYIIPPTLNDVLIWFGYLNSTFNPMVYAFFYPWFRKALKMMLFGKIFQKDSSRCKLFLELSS
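Signal – calcium-sensitive Fluo-8 signal, excitation 470-495, emission 515-575 nm · System – RD-HGA16 (CHO) cells co-expressing Gα16 and hTAAR1 · Incubation – 17-24 h seeding, 75 min 37 °C dye, 30 min RT · Compound dosing – 3 µM single concentration · Repeats – no replicates (n 1)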
GPR7 antag: antagonists of human GPR7 (neuropeptides B/W receptor 1) | P48145 | GPR7-expressing cells, fluorescence antagonist assay | inhibition, % at 4.4 µM | 1.1% of 290,000 active; in the data active = inhibition above about 16%, passing the limit was not always enough;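 also: cells stimulated with the agonist NPW; 0% = agonist with vehicle and 100% = vehicle without agonist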
CHO parental Ca: signal in parental CHO cells, OX1R antagonist counter-screen. parental CHO-K1, ATP-induced calcium, Fluo-8 fluorescence. inhibition, % at 5.6 µM. AID 463079. 0.63% of 330,000 active;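 active = inhibition above that plate's mean sample inhibition plus 3 SD, cut at about 26% in these data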;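 also: 0% = ATP-challenged DMSO wells and 100% = DMSO wells without ATP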
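Material – parental CHO cells · Reagent – ATP stimulus · Compound – single nominal dose of 5.6 µM per compound · Detection – Fluo-8 fluorescence · Read-out basis – percent inhibition of calcium signal · Controls – ATP-challenged DMSO wells low, unchallenged DMSO wells high · Repeats – no replicates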
TAAR1 antagonist: antagonists of human TAAR1. CHO RD-HGA16 TAAR1, Fluo-8 calcium fluorescence, antagonist. inhibition, % at 3 µM. 1.5% of 360,000 active. AID 624466;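 active = inhibition above a per-plate cutoff, the mean inhibition of test compounds on that plate plus 3 SD, cut at about 49% in these data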;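 also: 0% = DMSO plus EC80 beta-PEA response and 100% = DMSO alone without agonist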
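Test system – hTAAR1-expressing CHO RD-HGA16 cells, Gα16-coupled · Reagent – β-PEA at EC80 concentration, post-compound challenge · Compound dosing – 3 µM, single point · Timing – 140 s kinetic read after compound, 140 s after agonist · Detection – Fluo-8 intracellular calcium dye fluorescence, real-time kinetic reads · Control set – DMSO and EC80 PEA controls · Repeats – n of 1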
OX1R antag-2: blocks the human orexin 1 receptor. O43613. CHO/OX1R cells, Fluo-8 calcium fluorescence, orexin A. inhibition, % at 5 µM. 0.43% of 330,000 active. AID 434989;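 active = inhibition above its plate's threshold, mean inhibition of all tested compounds on the plate plus 3 SD, cut at about 37% in these data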;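 also: 0% = orexin A challenge wells and 100% = SB-334867-A antagonist wells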
OX1R Ca confirm: OX1R (human) antagonism, confirmed; shares compounds with OX1R antag-2; CHO/OX1R cells, orexin A calcium Fluo-8 fluorescence; inhibition, % at 5 µM; 38% of 1,100 active; in the data active = inhibition above about 29%;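 also: 0% = agonist challenge alone and 100% = reference antagonist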
CHO Ca counter: signal in parental CHO cells, OX1R antagonist counter-screen | shares compounds with OX1R antag-2 | parental CHO-K1, ATP-induced calcium, Fluo-8 fluorescence | inhibition, % at 5.6 µM | 9.3% of 1,100 active;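 active = inhibition above a per-plate limit, the mean inhibition of that plate's test compounds plus 3 SD, cut at about 25% in these data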;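 also: 0% = ATP challenge with DMSO and 100% = DMSO without ATP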
Numbers without * were called inactive; . = no result shown.

SMILES	OX1R antag-1	TAAR1 agonist	GPR7 antag	CHO parental Ca	TAAR1 antagonist	OX1R antag-2	OX1R Ca confirm	CHO Ca counter
CSc1nsc(SC)c1C(=O)N1CCN(S(=O)(=O)c2ccc(C)cc2)C1C (centres undefined)	29.8	8.6	-0.6	-32.5	46.8	-39.4	.	.
COC(=O)C1=C(C)N(Cc2ccccc2)C(=NCc2cccc(Cl)c2)N[C@H]1c1cccc(F)c1	10.6	.	.	20.8	.	60.7*	51.3*	9.0
Cc1cccc2c1cnn2C(=O)CCC(=O)NCc1ccc(F)cc1	17.2	-0.5	-2.8	7.5	4.5	49.7*	0.6	3.7
Cc1cccnc1C(NC(=O)C1CCN(CCCOc2ccccc2)CC1)c1ccc(F)cc1 (centres undefined)	.	0.3	.	.	-7.6	.	.	.
COc1ccccc1CNC(=O)c1cccc(S(=O)(=O)N2CCN(C)CC2)c1	9.8	1.1	-13.4	4.1	-8.1	-44.7	.	.
COc1cccc(C(=O)N=c2sc3cc(S(C)(=O)=O)ccc3n2C)c1	56.5	8.4	-5.3	5.8	12.2	30.3	20.3	6.3
Cc1nc2ccc(NS(=O)(=O)c3ccc(F)cc3F)cc2s1	6.0	4.3	.	-17.8	5.9	8.9	.	.
CC(=O)N1C[C@@H](CO)[C@@H]2C[C@H]1c1ccccc1N2C	.	1.4	.	.	-5.5	.	.	.
CCOC(=O)/C=c1\s/c(=C\c2ccc3c(c2)OCCO3)c(=O)n1CC(=O)NCC1CCCO1 (centres undefined)	16.4	6.7	7.9	-11.4	-15.9	103.3*	7.6	-11.5
CSc1ccc(CN(C)C(=O)c2cccc(S(=O)(=O)NCc3ccccc3)c2)cc1	50.2	5.2	7.6	14.1	40.3	39.8*	27.5	5.1
CC(C)C[C@@H](NC(=O)OC(C)(C)C)C(=O)N1O[C@]23C=C[C@]14C[C@@H](O)CC[C@]4(C)C2CC[C@]1(C)[C@@H]([C@H](C)/C=C/[C@H](C)C(C)C)CC[C@H]13 (some centres undefined)	.	-0.5	.	.	-15.5	.	.	.
CCCCCCCCN1C(=O)[C@@H](CC(=O)N2CCOCC2)C[C@@]2(C(=O)OC)C1=C[C@H](C(C)(C)C)O[C@@H]2C	.	3.2	.	.	-62.2	.	.	.
COc1ccc(C(=O)NCCCNC(=O)c2ccccn2)cc1	2.9	0.2	-11.3	-11.7	-7.8	-12.4	.	.
O=S(=O)(NCc1ccccc1)c1ccc(S(=O)(=O)N(Cc2ccccn2)C2CCCC2)cc1	33.3	4.1	0.0	-4.8	22.2	50.2*	15.7	-9.3
Cc1cc(F)ccc1-c1cc(C(=O)NCc2ccccc2)[nH]n1	.	2.1	.	.	0.1	.	.	.
CCC[N+](CC#CCO)(CC#Cc1ccccc1)CCC	8.4	2.4	-2.4	-10.4	-12.4	10.9	.	.
O=C(NCc1ccc(F)cc1)c1cc(C2CCCN(C(=O)c3ccc4ccccc4c3)C2)on1 (centres undefined)	.	1.6	.	.	27.0	.	.	.
O=[N+]([O-])c1ccc2c(c1)CCCO[C@]21O[C@H](CCO)C[C@H](O)[C@H]1O	.	-0.1	.	.	-6.2	.	.	.
O=C(Cc1cccs1)Nc1cccnc1	5.4	0.9	-18.6	-7.4	2.8	-6.8	.	.
CS(=O)(=O)N(CC(=O)N/N=C/c1cccc2c1OCCO2)c1ccccc1Br	10.9	4.8	8.6	-22.6	9.4	-17.0	.	.
COC(=O)C1=C(C)N(Cc2ccccc2C(F)(F)F)C(=NCC2CC2)NC1CCc1ccccc1 (centres undefined)	.	15.3	.	.	3.9	.	.	.
COc1cc2nc(Nc3ccc(C)c(C)c3)nc(N)c2cc1OC	1.3	2.0	-4.4	-10.3	-2.5	-27.5	.	.
COc1ccc(S(=O)(=O)N2CCSC2c2ccc(OC)c(OC)c2)cc1 (centres undefined)	26.5	10.8	-12.2	-4.3	-6.9	5.8	.	.
N#Cc1cccc(NC(=O)Cn2cnc(S(=O)(=O)N3CCCCC3)c2)c1	8.9	0.0	-8.8	-4.4	-0.7	-10.5	.	.
CC(C)Cn1c(N)c(C(=O)COC(=O)c2ccccc2Cl)c(=O)n(C)c1=O	19.4	32.7	5.8	10.9	22.1	-2.6	.	.
